{"source": "ChEMBL document CHEMBL1129554", "about": "“6-Substituted and 5,6-disubstituted derivatives of uridine: stereoselective synthesis, interaction with uridine phosphorylase, and in vitro antitumor activity” (J Med Chem, 1996)", "key": {"[1]": {"test": "Catalytical constant (app Km)of the compound was evaluated at pH 6", "format": "ADME", "conditions": "read-out: Km app", "outline": "(§1)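 Homogeneous E. coli uridine phosphorylase in 50 mM phosphate buffer at 37 °C. pH 6 was used for 5-fluoro analogues and pH 7.5 for the others, so the neutral form predominates. Phosphorolysis was followed spectrophotometrically as the decrease in absorbance, 285 nm for 5-fluoro and 280 nm for the rest. Initial rates were taken over 20 s. Apparent Km and Vmax came from a Wilkinson fit, and efficacy = Vmax/Km.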"}, "MOLT-3": {"test_system": "MOLT-3", "test": "In vitro antitumor activity in MOLT-3 cell lines", "format": "functional, cell-based", "conditions": "Homo sapiens", "outline": "(§2)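 Cytotoxicity was measured as inhibition of [¹⁴C]-L-leucine incorporation into protein. Triplicate cultures held 2 × 10⁴ cells/well, or 10⁵ PHA-stimulated peripheral blood lymphocytes, in RPMI 1640 with 10% FCS, 5% CO₂, 37 °C. Label (0.5 µCi/mL) was present for the final 24 h of a 3-day culture (4 days for PHA-Ly). Protein was precipitated with perchloric acid and counted. IC50 (µg/mL) was taken from dose-response curves.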"}, "[2]": {"test": "Efficacy was determined as ratio of Vmax to that of Km", "format": "ADME", "outline": "as §1"}, "IM-9": {"test_system": "IM-9", "test": "In vitro antitumor activity in IM-9 cell lines", "format": "functional, cell-based", "conditions": "Homo sapiens", "outline": "as §2"}, "[3]": {"test": "Catalytical constant (Vmax) was evaluated", "format": "ADME", "outline": "as §1"}, "K562": {"test_system": "K562", "test": "In vitro antitumor activity in K-562 cell lines", "format": "functional, cell-based", "conditions": "Homo sapiens", "outline": "as §2"}, "PHA-Ly": {"test_system": "PHA-Ly", "test": "IIn vitro antitumor activity in PHA-Ly cell lines", "format": "functional, cell-based", "conditions": "Homo sapiens", "outline": "as §2"}, "U-937": {"test_system": "U-937", "test": "In vitro antitumor activity in U-937 cell lines", "format": "functional, cell-based", "conditions": "Homo sapiens", "outline": "as §2"}, "[4]": {"test": "Catalytical constant (app Km)of the compound was evaluated at pH 7.5", "format": "ADME", "conditions": "read-out: Km app", "outline": "as §1"}}}
{"smiles": "O=c1[nH]c(=O)n([C@@H]2O[C@H](CO)[C@@H](O)[C@H]2O)c(CF)c1F", "values": [{"measurement": "Km", "setting": "[1]", "result": 979, "unit": "µM"}, {"measurement": "IC50", "setting": "MOLT-3", "result": 3.5, "unit": "µg/mL"}, {"measurement": "Efficacy", "setting": "[2]", "result": 0.06}, {"measurement": "IC50", "setting": "IM-9", "result": "> 10", "unit": "µg/mL"}, {"measurement": "Vmax", "setting": "[3]", "result": "57 uM min-1 (mg of protein)-1"}, {"measurement": "IC50", "setting": "K562", "result": "> 10", "unit": "µg/mL"}, {"measurement": "IC50", "setting": "PHA-Ly", "result": 4.5, "unit": "µg/mL"}, {"measurement": "IC50", "setting": "U-937", "result": 3.7, "unit": "µg/mL"}]}
{"smiles": "CCCc1cc(=O)[nH]c(=O)n1C1O[C@H](CO)[C@@H](O)[C@H]1O", "note": "(some centres undefined)", "values": [{"measurement": "Efficacy", "setting": "[2]", "result": 0.03}, {"measurement": "Vmax", "setting": "[3]", "result": "40 uM min-1 (mg of protein)-1"}, {"measurement": "Km", "setting": "[4]", "result": 1150, "unit": "µM"}]}
{"smiles": "O=c1cc(CF)n(C2O[C@H](CO)[C@@H](O)[C@H]2O)c(=O)[nH]1", "note": "(some centres undefined)", "values": [{"measurement": "IC50", "setting": "MOLT-3", "result": "> 10", "unit": "µg/mL"}, {"measurement": "Efficacy", "setting": "[2]", "result": 0.99}, {"measurement": "IC50", "setting": "IM-9", "result": 9.9, "unit": "µg/mL"}, {"measurement": "Vmax", "setting": "[3]", "result": "297 uM min-1 (mg of protein)-1"}, {"measurement": "Km", "setting": "[4]", "result": 300, "unit": "µM"}, {"measurement": "IC50", "setting": "K562", "result": "> 10", "unit": "µg/mL"}, {"measurement": "IC50", "setting": "PHA-Ly", "result": "> 10", "unit": "µg/mL"}, {"measurement": "IC50", "setting": "U-937", "result": "> 10", "unit": "µg/mL"}]}
{"smiles": "O=c1[nH]c(=O)n(C2O[C@H](CO)[C@@H](O)[C@H]2O)c(CO)c1F", "note": "(some centres undefined)", "values": [{"measurement": "Km", "setting": "[1]", "result": 4000, "unit": "µM"}, {"measurement": "IC50", "setting": "MOLT-3", "result": 1.2, "unit": "µg/mL"}, {"measurement": "Efficacy", "setting": "[2]", "result": 0.09}, {"measurement": "IC50", "setting": "IM-9", "result": 3, "unit": "µg/mL"}, {"measurement": "Vmax", "setting": "[3]", "result": "370 uM min-1 (mg of protein)-1"}, {"measurement": "IC50", "setting": "K562", "result": 4.9, "unit": "µg/mL"}, {"measurement": "IC50", "setting": "PHA-Ly", "result": 2.8, "unit": "µg/mL"}, {"measurement": "IC50", "setting": "U-937", "result": 3.7, "unit": "µg/mL"}]}
{"smiles": "O=c1cc(CO)n(C2O[C@H](CO)[C@@H](O)[C@H]2O)c(=O)[nH]1", "note": "(some centres undefined)", "values": [{"measurement": "IC50", "setting": "MOLT-3", "result": "> 10", "unit": "µg/mL"}, {"measurement": "Efficacy", "setting": "[2]", "result": 0.53}, {"measurement": "IC50", "setting": "IM-9", "result": "> 10", "unit": "µg/mL"}, {"measurement": "Vmax", "setting": "[3]", "result": "254 uM min-1 (mg of protein)-1"}, {"measurement": "Km", "setting": "[4]", "result": 476, "unit": "µM"}, {"measurement": "IC50", "setting": "K562", "result": "> 10", "unit": "µg/mL"}, {"measurement": "IC50", "setting": "PHA-Ly", "result": 98, "unit": "µg/mL"}, {"measurement": "IC50", "setting": "U-937", "result": "> 10", "unit": "µg/mL"}]}
{"smiles": "CCc1cc(=O)[nH]c(=O)n1C1O[C@H](CO)[C@@H](O)[C@H]1O", "note": "(some centres undefined)", "values": [{"measurement": "Efficacy", "setting": "[2]", "result": 0.15}, {"measurement": "Vmax", "setting": "[3]", "result": "175 uM min-1 (mg of protein)-1"}, {"measurement": "Km", "setting": "[4]", "result": 1200, "unit": "µM"}]}
{"smiles": "Cc1c(F)c(=O)[nH]c(=O)n1C1O[C@H](CO)[C@@H](O)[C@H]1O", "note": "(some centres undefined)", "values": [{"measurement": "Km", "setting": "[1]", "result": 1360, "unit": "µM"}, {"measurement": "IC50", "setting": "MOLT-3", "result": "> 10", "unit": "µg/mL"}, {"measurement": "Efficacy", "setting": "[2]", "result": 0.05}, {"measurement": "IC50", "setting": "IM-9", "result": "> 10", "unit": "µg/mL"}, {"measurement": "Vmax", "setting": "[3]", "result": "67 uM min-1 (mg of protein)-1"}, {"measurement": "IC50", "setting": "K562", "result": "> 10", "unit": "µg/mL"}, {"measurement": "IC50", "setting": "PHA-Ly", "result": "> 10", "unit": "µg/mL"}, {"measurement": "IC50", "setting": "U-937", "result": "> 10", "unit": "µg/mL"}]}
{"smiles": "O=c1[nH]c(=O)n([C@@H]2O[C@H](CO)[C@@H](O)[C@H]2O)cc1F", "note": "[5-FLUOROURIDINE]", "values": [{"measurement": "Km", "setting": "[1]", "result": 152, "unit": "µM"}, {"measurement": "IC50", "setting": "MOLT-3", "result": "< 0.01", "unit": "µg/mL"}, {"measurement": "Efficacy", "setting": "[2]", "result": 2.1}, {"measurement": "IC50", "setting": "IM-9", "result": "< 0.01", "unit": "µg/mL"}, {"measurement": "Vmax", "setting": "[3]", "result": "323 uM min-1 (mg of protein)-1"}, {"measurement": "IC50", "setting": "K562", "result": 0.026, "unit": "µg/mL"}, {"measurement": "IC50", "setting": "PHA-Ly", "result": "< 0.1", "unit": "µg/mL"}, {"measurement": "IC50", "setting": "U-937", "result": "< 0.01", "unit": "µg/mL"}]}
{"smiles": "O=c1[nH]cc(F)c(=O)[nH]1", "note": "[FLUOROURACIL]", "values": [{"measurement": "IC50", "setting": "MOLT-3", "result": 1.2, "unit": "µg/mL"}, {"measurement": "IC50", "setting": "IM-9", "result": 0.34, "unit": "µg/mL"}, {"measurement": "IC50", "setting": "K562", "result": 4.3, "unit": "µg/mL"}, {"measurement": "IC50", "setting": "PHA-Ly", "result": 1.4, "unit": "µg/mL"}, {"measurement": "IC50", "setting": "U-937", "result": 0.5, "unit": "µg/mL"}]}
